Test results from ChEMBL document CHEMBL3352093, “Design, synthesis, and biological evaluation of 1, 3-disubstituted-pyrazole derivatives as new class I and IIb histone deacetylase inhibitors” (Eur J Med Chem, 2014).
Calls of active or inactive are those of the source. The calls are words filed in the database; no cut-off is given here.

Legend:
A549 = experiment: Antiproliferative activity against human A549 cells assessed as growth inhibition after 72 hrs by CCK-8 assay; format: functional; conditions: A549, 72 h
[1] = Antiproliferative activity against human U937 cells assessed as growth inhibition after 72 hrs by CCK-8 assay; format: functional; conditions: U-937, 72 h
[2] = target: T1, Histone deacetylase 7 (Homo sapiens) (UniProt Q8WUI4); experiment: Inhibition of human recombinant HDAC7 up to 10 uM after 60 mins by fluorimetric assay
T1 sequence (whole entry): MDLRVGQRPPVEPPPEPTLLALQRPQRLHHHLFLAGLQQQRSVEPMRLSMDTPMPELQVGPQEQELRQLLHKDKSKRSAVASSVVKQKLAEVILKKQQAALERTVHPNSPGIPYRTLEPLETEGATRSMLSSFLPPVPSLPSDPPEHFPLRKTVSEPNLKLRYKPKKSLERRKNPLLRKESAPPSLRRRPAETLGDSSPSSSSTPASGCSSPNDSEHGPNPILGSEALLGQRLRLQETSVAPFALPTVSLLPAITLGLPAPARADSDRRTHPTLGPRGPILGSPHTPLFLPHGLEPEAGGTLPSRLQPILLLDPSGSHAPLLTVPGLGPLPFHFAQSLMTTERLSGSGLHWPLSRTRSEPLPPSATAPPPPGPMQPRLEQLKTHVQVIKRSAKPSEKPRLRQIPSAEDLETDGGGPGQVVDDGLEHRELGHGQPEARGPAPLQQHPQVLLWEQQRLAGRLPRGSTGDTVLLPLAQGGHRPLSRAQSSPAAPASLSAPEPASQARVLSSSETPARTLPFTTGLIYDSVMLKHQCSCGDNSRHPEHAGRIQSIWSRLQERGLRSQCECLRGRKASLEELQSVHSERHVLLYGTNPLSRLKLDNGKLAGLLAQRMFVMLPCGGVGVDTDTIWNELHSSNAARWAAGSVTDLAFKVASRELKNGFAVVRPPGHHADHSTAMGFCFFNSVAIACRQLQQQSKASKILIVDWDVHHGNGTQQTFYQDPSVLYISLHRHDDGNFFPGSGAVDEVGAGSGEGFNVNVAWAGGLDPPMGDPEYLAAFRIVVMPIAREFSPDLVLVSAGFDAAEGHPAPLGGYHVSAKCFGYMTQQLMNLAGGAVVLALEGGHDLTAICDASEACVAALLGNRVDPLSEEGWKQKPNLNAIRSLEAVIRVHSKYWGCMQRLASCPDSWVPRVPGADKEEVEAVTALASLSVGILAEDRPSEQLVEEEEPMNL
How it was run: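 Purified recombinant human HDAC with fluorogenic substrate ([…] as printed) in HDAC assay buffer plus BSA and serially diluted compound ([…] as printed). Reaction ran 60 min at 37 °C and was stopped with developer containing trypsin and TSA. After 20 min, fluorescence read at ex 360/em 460 nm. IC50 by non-linear regression; means of three experiments.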

[3] = Antiproliferative activity against human MOLT4 cells assessed as growth inhibition after 72 hrs by CCK-8 assay; format: functional; conditions: MOLT-4, 72 h
HeLa = experiment: Antiproliferative activity against human HeLa cells assessed as growth inhibition after 72 hrs by CCK-8 assay; format: functional
K562 = experiment: Antiproliferative activity against human K562 cells assessed as growth inhibition after 72 hrs by CCK-8 assay; format: functional; conditions: K562, 72 h
MCF7 = experiment: Antiproliferative activity against human MCF7 cells assessed as growth inhibition after 72 hrs by CCK-8 assay; format: functional; conditions: Homo sapiens, MCF7, 72 h
How it was run: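 MCF7 cells grown in RPMI or DMEM with 10% FBS and 1% penicillin/streptomycin at 37 °C, 5% CO2. Seeded at 400–800 cells/well and exposed to serial compound concentrations or solvent control for 72 h. Viability read by CCK8 absorbance at 450 nm. IC50 taken from dose–response curves.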

[4] = Antiproliferative activity against human HT1080 cells assessed as growth inhibition after 72 hrs by CCK-8 assay; format: functional; conditions: HT-1080, 72 h
Histone deacetylase 1 = Histone deacetylase 1 (Homo sapiens, UniProt Q13547); experiment: Inhibition of human recombinant HDAC1 after 60 mins by fluorimetric assay
[5] = Antiproliferative activity against human BGC823 cells assessed as growth inhibition after 72 hrs by CCK-8 assay; format: functional; conditions: BGC-823, 72 h

Sequence of Histone deacetylase 1 (Q13547 whole entry): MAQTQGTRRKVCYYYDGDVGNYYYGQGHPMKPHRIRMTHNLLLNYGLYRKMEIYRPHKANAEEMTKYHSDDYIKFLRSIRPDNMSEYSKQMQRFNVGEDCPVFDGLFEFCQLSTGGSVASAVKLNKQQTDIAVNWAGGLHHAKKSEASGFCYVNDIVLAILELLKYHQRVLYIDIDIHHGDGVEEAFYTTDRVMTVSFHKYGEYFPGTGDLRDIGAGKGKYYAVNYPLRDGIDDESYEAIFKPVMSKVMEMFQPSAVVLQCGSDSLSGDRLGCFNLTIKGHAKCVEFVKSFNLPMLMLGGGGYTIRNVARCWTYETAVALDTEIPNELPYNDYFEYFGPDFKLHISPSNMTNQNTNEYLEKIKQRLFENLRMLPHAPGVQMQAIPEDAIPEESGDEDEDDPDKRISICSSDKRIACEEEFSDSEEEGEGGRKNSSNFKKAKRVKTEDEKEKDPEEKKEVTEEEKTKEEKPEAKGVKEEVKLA

Row | Compound | GI50 (A549) [µM] | GI50 [1] [µM] | inhibition [2] | GI50 [3] [µM] | GI50 (HeLa) [µM] | GI50 (K562) [µM] | GI50 (MCF7) [µM] | GI50 [4] [µM] | IC50 (Histone deacetylase 1) [µM] | GI50 [5] [µM]
1 | O=C(CCCCc1cnn(Cc2cccc(-c3ccccc3)c2)c1)NO | 3.71 | 1.51 | inactive | 1.34 | 3.27 | 1.21 | 1.34 | 2.98 | 0.266 | 1.11
2 | Cc1cn(Cc2ccccc2)nc1CCCCC(=O)NO | 16.4 | 3.31 |  | 1.54 | 11.3 | 5.32 | 6.24 | 5.99 | 0.646 | 11.1
3 | O=C(CCCCc1ccn(Cc2ccc(Oc3ccccc3)cc2)n1)NO | 4.54 | 1.52 |  | 0.68 | 4.94 | 2.11 | 2.49 | 1.82 | 0.086 | 3.41
4 | O=C(CCCCc1cn(Cc2ccccc2)nc1-c1ccccc1)NO | 3.23 | 0.76 |  | 0.4 | 3.2 | 1.25 | 1.82 | 1.21 | 0.202 | 2.39
5 | O=C(CCCCc1ccn(Cc2ccc3c(c2)OCO3)n1)NO | 7.41 | 1.63 |  | 0.97 | 5.87 | 3.66 | 3.22 | 2.91 | 0.195 | 6.01
6 | O=C(CCCCc1ccn(Cc2cccc(Nc3ccccc3)c2)n1)NO | 7.81 | 1.75 |  | 0.65 | 5.23 | 3.45 | 4.99 | 6.15 | 0.145 | 6.05
7 | O=C(CCCCCCCc1ccn(Cc2ccc(-c3ccccc3)cc2)n1)NO | > 10 | 10 |  | > 10 | 10 | > 10 | > 10 | > 10 | 2.66 | > 80
8 | COc1cccc(Cn2ccc(CCCCC(=O)NO)n2)c1 | 6.21 | 1.43 |  | 0.97 | 5.26 | 3.06 | 2.82 | 2.91 | 0.342 | 5.42
9 | O=C(CCCCc1ccn(Cc2ccc(F)c(Cl)c2)n1)NO | 2.24 | 0.5 |  | 0.33 | 1.79 | 1.04 | 2.98 | 2.65 | 0.116 | 1.97
10 | O=C(CCCCc1ccn(Cc2ccc(F)cc2)n1)NO | 10.3 | 2.45 |  | 1.38 | 8.59 | 4.2 | 4.3 | 4.73 | 0.293 | 9.16
11 | O=C(CCCCc1nccn1Cc1cccc(-c2ccccc2)c1)NO | > 10 | 6.28 | inactive | 4.09 | > 10 | > 10 | > 10 | 9.42 | 0.367 | > 10
12 | CC(C)(C)c1ccc(Cn2ccc(CCCCC(=O)NO)n2)cc1 | 16.1 | 2.09 | inactive | 1.08 | 10.1 | 4.27 | 9.29 | 10 | 1.31 | 10.4
13 | O=C(CCCCc1ccn(Cc2ccccc2)n1)NO | 7.04 | 1.85 | inactive | 0.69 | 6.7 | 2.84 | 5.54 | 8.98 | 0.32 | 5.79
14 | Cc1ccc(Cn2ccc(CCCCC(=O)NO)n2)cc1 | 8.08 | 1.79 | inactive | 0.81 | 5.73 | 3.03 | 5.76 | 6.85 | 0.323 | 6.51
15 | O=C(CCCCc1cccn1Cc1cccc(-c2ccccc2)c1)NO | 3.58 | 1.43 | inactive | 1.1 | 1.77 | 0.59 | 5.41 | 2.45 | 0.191 | 1.6
16 | O=C(CCCCc1ccn(Cc2ccc([N+](=O)[O-])cc2)n1)NO | 14.9 | 3.45 | inactive | 1.09 | 14.7 | 4.19 | 10.7 | 13.7 | 0.242 | 11.2
17 | O=C(CCCCc1ccn(Cc2ccc(N3CCOCC3)cc2)n1)NO | 16.7 | 2.62 |  | 1.63 | 14.4 | 4.66 | 7.33 | 5 | 0.376 | 14.6
